Experimental data taken from publication PMC3832945 (Molecular pharmaceutics, 2013).
Peptide text beside a SMILES is read from it.

What was measured:
[1] = system: Myeloperoxidase activity (a measure of neutrophil migration); experiment: Myeloperoxidase; assay type: in vivo, mouse; conditions: for effect on MPO activity: 10 μM
In short: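 Jejunum or colon of wild-type and PepT1 knockout mice perfused in situ with Krebs–Ringer buffer (jejunum 0.067, colon 0.1 mL/min) for 30 min. Then 10 μM test compound, ± 50 mM GlyGly, for 4 h. MPO by o-dianisidine/H2O2 oxidation at pH 6.0, A460 over 2 min, reported as IU/g wet tissue. n = 5, mean ± SE, ANOVA/Tukey.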

[2] = biological target: T1, PepT1 (Mus musculus, UniProt Q9JIP7); experiment: In situ single-pass jejunal perfusion of [3H]fMet-Leu-Phe; assay type: in vivo
T1 sequence (Q9JIP7 1-709): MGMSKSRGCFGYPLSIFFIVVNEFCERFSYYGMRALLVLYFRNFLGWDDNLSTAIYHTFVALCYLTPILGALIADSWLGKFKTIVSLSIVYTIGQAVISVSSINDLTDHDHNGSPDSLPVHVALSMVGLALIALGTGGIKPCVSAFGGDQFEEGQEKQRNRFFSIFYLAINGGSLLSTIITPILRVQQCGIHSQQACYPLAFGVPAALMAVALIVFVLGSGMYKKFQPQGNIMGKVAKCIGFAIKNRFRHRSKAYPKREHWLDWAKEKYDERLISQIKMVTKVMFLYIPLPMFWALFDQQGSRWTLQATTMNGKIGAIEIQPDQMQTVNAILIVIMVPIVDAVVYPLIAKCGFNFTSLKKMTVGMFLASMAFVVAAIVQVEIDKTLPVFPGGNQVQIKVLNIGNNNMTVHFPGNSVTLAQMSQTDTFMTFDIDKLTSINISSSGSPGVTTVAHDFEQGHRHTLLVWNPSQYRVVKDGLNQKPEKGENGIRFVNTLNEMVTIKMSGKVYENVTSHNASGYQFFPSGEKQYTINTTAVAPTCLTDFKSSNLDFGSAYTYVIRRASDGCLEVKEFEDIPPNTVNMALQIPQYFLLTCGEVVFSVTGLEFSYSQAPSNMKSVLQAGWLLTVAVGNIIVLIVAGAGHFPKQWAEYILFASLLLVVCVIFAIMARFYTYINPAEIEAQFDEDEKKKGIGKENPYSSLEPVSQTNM

[3] = biological target: T1, PepT1; experiment: Regional intestinal permeability; assay type: in vivo
In short: (§1)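 Each region perfused separately in situ in fasted, pentobarbital-anaesthetised (40–60 mg/kg ip) wild-type and PepT1 knockout mice at 31 °C. Perfusate: 135 mM NaCl, 5 mM KCl, 10 mM MES pH 6.5, [14C]inulin, 2 μCi/ml (0.1 μM) labelled compound, 100 mM Phe, 0.1 mL/min. Outflow sampled every 10 min for 90 min and counted. Inulin-corrected steady-state Peff from parallel-tube model; n = 6.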

[4] = system: PepT1; experiment: Regional intestinal permeability; assay type: in vivo, mouse; conditions: colon, 0.1 μM
In short: as §1

[5] = Hydrolysis kinetics in jejunal homogenates; assay type: in vitro ADME, mouse; conditions: 0.4–100 μM, 1 min, 37 °C
In short: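 Jejunal mucosa scraped from wild-type or PepT1 knockout mice and homogenised in ice-cold PBS for 2 min. Spun at 12 000g for 15 min; supernatant protein at 0.5 mg/mL. Incubated with [3H-Phe]-labelled test compound at 0.4–100 μM, 1 min, 37 °C. Stopped with 10% TFA, HPLC with radiochemical detection. Rate from parent loss; Vmax and Km fitted; n = 4, mean ± SE.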

[6] = Metabolism in intestinal segments; assay type: in vitro ADME, mouse; conditions: wild-type mice, 0.8 mM, 5 min, 37 °C
In short: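 Wild-type intestinal pieces, 1 cm, opened longitudinally to expose the lumen. Incubated in PBS pH 7.4 with 0.8 mM test compound, 5 min, 37 °C, then iced and stopped with 10% TFA. Spun 12 000g, 5 min. Supernatant on reversed-phase C18 HPLC, UV 210 nm, 15–30% acetonitrile (0.1% TFA) gradient over 30 min. Parent and fragments identified with standards.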

[7] = Exposure in portal vein during jejunal perfusion; assay type: in vivo, mouse; conditions: 90 min jejunal perfusion of 0.1 μM [3H-Phe]fMet-Leu-Phe, wild-type mice
In short: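 Wild-type jejunal single-pass perfusion with 2 μCi/ml (0.1 μM) [3H-Phe]-labelled tripeptide; portal venous blood drawn at 80–90 min. Intact tripeptide and [3H-Phe] measured by HPLC with radiochemical detection: isocratic 30% acetonitrile plus 0.1% TFA, 1.0 mL/min, ambient. Peaks assigned with radiolabelled standards.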

[8] = 50 mM inhibitor, jejunal perfusion, PepT1 knockout mice
[9] = 50 mM inhibitor, jejunal perfusion, wild-type mice

## NCC(=O)NCC(=O)O [GlyGly, glycylglycine] (H-Gly-Gly-OH)
[1]; jejunum, wild-type mice, 10 μM fMet-Leu-Phe + 50 mM GlyGly, 4 h
  effect of coperfused dipeptide on fMet-Leu-Phe-induced MPO activity: returned to control values

## NCC(=O)N1CCC[C@H]1C(=O)O [GlyPro, glycylproline] (H-Gly-Pro-OH)
[2]
  Ki: 100 mM
[2]; 50 mM inhibitor, 0.1 μM [3H]fMet-Leu-Phe, jejunal perfusion, wild-type mice
  reduction of fMet-Leu-Phe uptake by inhibitor: 33%
[2]; [8]
  effect of inhibitor on permeability of fMet-Leu-Phe: but not in PepT1 knockout animals
[2]; [9]
  effect of inhibitor on permeability of fMet-Leu-Phe: significantly reduced

## N[C@@H](Cc1c[nH]cn1)C(=O)O [L-histidine]
[2]; [8]
  effect of inhibitor on permeability of fMet-Leu-Phe: no effect
[2]; [9]
  effect of inhibitor on permeability of fMet-Leu-Phe: no effect

## CSCC[C@H](NC=O)C(=O)N[C@@H](CC(C)C)C(=O)N[C@@H](Cc1ccccc1)C(=O)O [fMet-Leu-Phe, N-formyl-methionyl-leucyl-phenylalanine]
[3]; duodenal, jejunal and ileal segments, on average
  residual permeability in PepT1 knockout relative to wild-type mice: ~10%
[3]; duodenum, jejunum and ileum, 0.1 μM
  effective permeability in PepT1 knockout versus wild-type mice: considerably lower
[4]
  effective permeability in PepT1 knockout versus wild-type mice: did not differ between the two genotypes
[1]; colon, wild-type and PepT1 null mice, 4 h
  effect on MPO activity: without change
[1]; jejunum, PepT1 knockout mice, 4 h
  effect on MPO activity: no effect
[1]; jejunum, wild-type mice, 4 h perfusion of 10 μM fMet-Leu-Phe
  increase in MPO activity: about 2 fold
[5]; PepT1 knockout mice
  Vmax of hydrolysis: 3.3 ± 0.1 nmol/mg/min
[5]; wild-type mice
  Vmax of hydrolysis: 3.2 ± 0.2 nmol/mg/min
[6]; duodenum and jejunum
  hydrolysis in intestinal segments: substantial hydrolysis
[6]; ileum and colon
  hydrolysis in intestinal segments: only minor hydrolysis
[7]
  intact tripeptide in portal vein: no intact tripeptide was found
